For experiment [1], the species on record is Rattus norvegicus. The experiment can be described thus: Compound was tested for 50% Inhibition of lipid peroxidation in rat brain homogenate. The class given is functional.
Experiment [2] is filed under the species Rattus norvegicus. The experiment in a line: Ability to protect cerebellar granule cells (CGC) from iodoacetate (IAA)-induced toxicity. It is filed as functional, cell-based.
The species entered for experiment [3] is Rattus norvegicus. The experiment can be described thus: Relative efficacy gives an indication of the percent of viable cells (Rat cerebellar granule cells) at the maximal efficacious concentration of 5.0 uM. The class given is functional.
Experiment [4] is filed under the species Rattus norvegicus. The experiment can be described thus: Relative efficacy gives an indication of the percent of viable cells (Rat cerebellar granule cells) at the maximal efficacious concentration of 6 uM. The class given is functional.
The species named for experiment [5] is Rattus norvegicus. The experiment in a line: Relative efficacy gives an indication of the percent of viable cells (Rat cerebellar granule cells) at the maximal efficacious concentration of 0.3 uM. It is filed as functional.
For experiment [6], the species on record is Rattus norvegicus. The experiment can be described thus: Relative efficacy gives an indication of the percent of viable cells (Rat cerebellar granule cells) at the maximal efficacious concentration of 0.4 uM. The class given is functional.
The species named for experiment [7] is Rattus norvegicus. The experiment can be described thus: Relative efficacy gives an indication of the percent of viable cells (Rat cerebellar granule cells) at the maximal efficacious concentration of 33.3 uM. It is filed as functional.
Experiment [8] is filed under the species Rattus norvegicus. The experiment in a line: Relative efficacy gives an indication of the percent of viable cells (Rat cerebellar granule cells) at the maximal efficacious concentration of 0.6 uM. It is filed as functional.
The species entered for experiment [9] is Rattus norvegicus. The experiment in a line: Relative efficacy gives an indication of the percent of viable cells (Rat cerebellar granule cells) at the maximal efficacious concentration of 46.7 uM. It is filed as functional. An outline of the steps: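 Rat cerebellar granule cells exposed to 30 µM iodoacetate for 30 min in physiological salt solution, which was then replaced with maintenance medium containing test compound. Viability was read 24 h later. Relative efficacy is the percent of viable cells at the maximal efficacious concentration.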

The species named for experiment [10] is Rattus norvegicus. The experiment in a line: Relative efficacy gives an indication of the percent of viable cells (Rat cerebellar granule cells) at the maximal efficacious concentration of 26.8 uM. It is filed as functional.
Experiment [11] is filed under the species Rattus norvegicus. The experiment can be described thus: Relative efficacy gives an indication of the percent of viable cells (Rat cerebellar granule cells) at the maximal efficacious concentration of 77.8 uM. It is filed as functional.

For `CCNCc1cc(C(C)(C)C)c(O)c(C(C)(C)C)c1`, the IC50 in the experiment filed under Rattus norvegicus [1] was found to be 14.8 µM. A half-maximal effect in the experiment listed under Rattus norvegicus [2] (EC50) was put at 5 µM. Moreover, the Relative efficacy in the experiment filed under Rattus norvegicus [3] is 0.9.

Regarding `Cc1cc(C(C)(C)C)c(O)c(C(C)(C)C)c1` [BUTYLATED HYDROXYTOLUENE], in the experiment filed under Rattus norvegicus [4], the Relative efficacy came out at 0.9. The IC50 in the experiment filed under Rattus norvegicus [1] was 5.9 µM. The EC50 in the experiment listed under Rattus norvegicus [2] came out at 6 µM.

Take `Cc1c(O)c(=O)ccn1CCc1cc(C(C)(C)C)c(O)c(C(C)(C)C)c1`: 0.3 µM corresponded to half-maximal inhibition in the experiment listed under Rattus norvegicus [1] (IC50). This molecule showed an EC50 in the experiment filed under Rattus norvegicus [2] of 0.3 µM. Also, the Relative efficacy in the experiment listed under Rattus norvegicus [5] is recorded as 0.9.

As for `Cc1c(O)c(=O)ccn1CCCc1cc(C(C)(C)C)c(O)c(C(C)(C)C)c1`, in the experiment listed under Rattus norvegicus [1], the IC50 was 1 µM. In addition, the EC50 in the experiment filed under Rattus norvegicus [2] worked out at 0.3 µM. This molecule also returned a Relative efficacy in the experiment listed under Rattus norvegicus [5] of 0.8.

As for `Cc1c(O)c(=O)ccn1CCSc1cc(C(C)(C)C)c(O)c(C(C)(C)C)c1`, in the experiment filed under Rattus norvegicus [1], it took 0.4 µM to reach half-maximal inhibition (IC50). This molecule returned a Relative efficacy in the experiment filed under Rattus norvegicus [6] of 0.6. The EC50 in the experiment listed under Rattus norvegicus [2] is 0.4 µM.

In turn, `COc1cc(CCn2ccc(=O)c(O)c2C)cc(OC)c1O` returned a Relative efficacy in the experiment listed under Rattus norvegicus [7] of 0.9. The same molecule registered an IC50 in the experiment filed under Rattus norvegicus [1] of 3.3 µM. The 50% effective concentration (EC50) in the experiment filed under Rattus norvegicus [2] amounted to 33.3 µM.

Consider `Cc1c(O)c(=O)ccn1CCCCc1cc(C(C)(C)C)c(O)c(C(C)(C)C)c1`, for which the IC50 in the experiment filed under Rattus norvegicus [1] turned out to be 2.9 µM. In the experiment listed under Rattus norvegicus [2], the EC50 was found to be 0.6 µM. In addition, in the experiment listed under Rattus norvegicus [8], the Relative efficacy is reported as 0.7.

`Cc1c(O)c(=O)ccn1C` [DEFERIPRONE] had a 50% inhibitory concentration (IC50) in the experiment listed under Rattus norvegicus [1] of 3.9 µM. For the same molecule, in the experiment listed under Rattus norvegicus [2], the EC50 was 46.7 µM. The Relative efficacy in the experiment filed under Rattus norvegicus [9] came to 1.

In the experiment filed under Rattus norvegicus [10], `COc1cc(CCCn2ccc(=O)c(O)c2C)cc(OC)c1O` gave a Relative efficacy of 0.8. Also, the IC50 in the experiment filed under Rattus norvegicus [1] was 2 µM. Moreover, it took 26.8 µM to reach a half-maximal effect in the experiment filed under Rattus norvegicus [2] (EC50).

`Cc1c(C)c2c(c(C)c1O)CCC(C)(C(=O)O)O2` (stereo not given) [TROLOX]: the Relative efficacy in the experiment filed under Rattus norvegicus [11] was 0.9. In the experiment listed under Rattus norvegicus [1], this molecule had an IC50 of 28.7 µM. For the same molecule, in the experiment listed under Rattus norvegicus [2], the EC50 was found to be 77.8 µM.

By IC50 is commonly meant the midpoint of a concentration-inhibition curve. A higher IC50 goes with weaker potency in that assay. The term EC50 denotes the concentration that produces a half-maximal response. Higher therefore signals a need for much substance.

Source of the values: ChEMBL document CHEMBL1133778, “3,5-Disubstituted-4-hydroxyphenyls linked to 3-hydroxy-2-methyl-4(1H)-pyridinone: potent inhibitors of lipid peroxidation and cell toxicity” (J Med Chem, 2000).
